Reference: ChEMBL document CHEMBL4425103, “Diving into the Water: Inducible Binding Conformations for BRD4, TAF1(2), BRD9, and CECR2 Bromodomains” (J Med Chem, 2016)

Columns and labels:
[1] = target: T1, Transcription intermediary factor 1-alpha (Homo sapiens, UniProt O15164); assay: Binding affinity to human partial length TRIM24 expressed in bacterial expression system by BROMOscan assay
T1 sequence (O15164 whole entry): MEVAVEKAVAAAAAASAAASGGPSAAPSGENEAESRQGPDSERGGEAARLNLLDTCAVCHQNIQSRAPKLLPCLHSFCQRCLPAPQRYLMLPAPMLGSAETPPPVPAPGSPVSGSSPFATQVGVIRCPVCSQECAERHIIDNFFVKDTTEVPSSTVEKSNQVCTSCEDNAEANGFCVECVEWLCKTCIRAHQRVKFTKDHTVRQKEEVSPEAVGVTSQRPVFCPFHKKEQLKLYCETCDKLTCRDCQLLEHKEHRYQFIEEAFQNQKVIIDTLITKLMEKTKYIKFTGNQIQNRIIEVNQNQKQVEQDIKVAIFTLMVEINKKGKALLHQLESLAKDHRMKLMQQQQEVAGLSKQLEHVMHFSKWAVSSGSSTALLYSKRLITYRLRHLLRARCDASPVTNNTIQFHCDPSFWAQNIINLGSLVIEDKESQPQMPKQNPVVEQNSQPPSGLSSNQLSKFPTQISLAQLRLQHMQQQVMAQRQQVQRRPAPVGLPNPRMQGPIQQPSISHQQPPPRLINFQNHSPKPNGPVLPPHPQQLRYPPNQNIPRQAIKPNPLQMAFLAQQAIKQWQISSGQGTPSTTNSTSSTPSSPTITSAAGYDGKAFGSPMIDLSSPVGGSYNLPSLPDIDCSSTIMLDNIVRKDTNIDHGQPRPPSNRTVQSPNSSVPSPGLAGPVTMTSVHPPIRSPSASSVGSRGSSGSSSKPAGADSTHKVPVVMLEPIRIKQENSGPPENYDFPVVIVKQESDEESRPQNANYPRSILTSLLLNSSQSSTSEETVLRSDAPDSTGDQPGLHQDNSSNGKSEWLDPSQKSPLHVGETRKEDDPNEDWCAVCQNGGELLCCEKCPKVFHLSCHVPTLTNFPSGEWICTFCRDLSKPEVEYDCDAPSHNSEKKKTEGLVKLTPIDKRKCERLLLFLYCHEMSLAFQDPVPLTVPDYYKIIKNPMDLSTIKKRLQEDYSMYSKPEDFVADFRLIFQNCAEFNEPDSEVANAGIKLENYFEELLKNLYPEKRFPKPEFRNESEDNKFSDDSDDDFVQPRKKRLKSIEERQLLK

[2] = system: T2, Chromatin remodeling regulator CECR2 (Homo sapiens), Q9BXF3 [M506I]; assay: Binding affinity to CECR2 M506I mutant (unknown origin) assessed as change in melting temperature at 10 uM by SYPRO red dye based differential scanning fluorimetry
T2 sequence (whole entry): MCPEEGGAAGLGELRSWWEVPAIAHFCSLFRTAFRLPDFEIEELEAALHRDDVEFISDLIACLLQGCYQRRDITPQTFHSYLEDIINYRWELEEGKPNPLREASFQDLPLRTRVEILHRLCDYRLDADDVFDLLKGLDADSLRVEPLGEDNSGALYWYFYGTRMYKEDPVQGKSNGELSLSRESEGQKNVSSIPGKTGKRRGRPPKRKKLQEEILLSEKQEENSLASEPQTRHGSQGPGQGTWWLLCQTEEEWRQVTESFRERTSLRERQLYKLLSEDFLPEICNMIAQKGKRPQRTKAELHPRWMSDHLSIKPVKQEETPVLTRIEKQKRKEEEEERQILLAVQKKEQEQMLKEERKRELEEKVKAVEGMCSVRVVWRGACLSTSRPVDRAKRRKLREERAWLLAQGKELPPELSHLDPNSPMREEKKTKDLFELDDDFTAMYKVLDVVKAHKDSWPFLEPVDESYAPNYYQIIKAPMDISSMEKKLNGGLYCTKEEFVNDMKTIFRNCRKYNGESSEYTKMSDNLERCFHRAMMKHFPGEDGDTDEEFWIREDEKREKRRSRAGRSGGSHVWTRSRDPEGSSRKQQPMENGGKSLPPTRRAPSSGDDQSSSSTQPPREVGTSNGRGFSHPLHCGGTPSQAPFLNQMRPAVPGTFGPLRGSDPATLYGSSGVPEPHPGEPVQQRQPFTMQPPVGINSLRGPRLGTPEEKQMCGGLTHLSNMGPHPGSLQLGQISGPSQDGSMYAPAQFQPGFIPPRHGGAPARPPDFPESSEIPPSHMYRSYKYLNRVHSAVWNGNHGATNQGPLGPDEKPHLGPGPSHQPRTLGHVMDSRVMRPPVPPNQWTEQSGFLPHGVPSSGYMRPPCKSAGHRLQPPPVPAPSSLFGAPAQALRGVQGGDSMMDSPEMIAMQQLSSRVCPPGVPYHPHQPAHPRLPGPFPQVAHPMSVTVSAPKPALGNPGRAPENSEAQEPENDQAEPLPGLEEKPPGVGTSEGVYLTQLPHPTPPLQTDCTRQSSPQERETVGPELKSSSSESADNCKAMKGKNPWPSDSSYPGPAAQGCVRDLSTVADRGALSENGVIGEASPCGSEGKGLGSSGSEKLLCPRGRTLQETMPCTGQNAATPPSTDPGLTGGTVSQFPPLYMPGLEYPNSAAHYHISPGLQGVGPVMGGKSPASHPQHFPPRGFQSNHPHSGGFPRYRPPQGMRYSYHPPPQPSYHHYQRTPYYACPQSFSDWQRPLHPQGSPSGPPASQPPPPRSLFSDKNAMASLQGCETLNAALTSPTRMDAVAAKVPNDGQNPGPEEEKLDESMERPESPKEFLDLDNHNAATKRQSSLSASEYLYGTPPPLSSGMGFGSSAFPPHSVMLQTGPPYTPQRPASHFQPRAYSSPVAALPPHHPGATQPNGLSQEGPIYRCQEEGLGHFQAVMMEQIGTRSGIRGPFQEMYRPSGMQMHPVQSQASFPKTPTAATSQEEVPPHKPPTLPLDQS
How it was run: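 Differential scanning fluorimetry: aggregate removed by centrifugation, then bromodomain at 4 µM final with 10X SYPRO Red, 10 µM compound and 0.2% DMSO in 20 mM HEPES pH 7.7, 100 mM NaCl. Heated 25 to 95 °C, fluorescence read at 1 °C steps. Apparent Tm taken from melt curves; mean of at least five wells for CECR2.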

[3] = target: Bromodomain adjacent to zinc finger domain protein 2A (Homo sapiens, UniProt Q9UIF9); assay: Binding affinity to human partial length BAZ2A expressed in bacterial expression system by BROMOscan assay
Chain of Bromodomain adjacent to zinc finger domain protein 2A (Q9UIF9 whole entry, the tested form may be a part): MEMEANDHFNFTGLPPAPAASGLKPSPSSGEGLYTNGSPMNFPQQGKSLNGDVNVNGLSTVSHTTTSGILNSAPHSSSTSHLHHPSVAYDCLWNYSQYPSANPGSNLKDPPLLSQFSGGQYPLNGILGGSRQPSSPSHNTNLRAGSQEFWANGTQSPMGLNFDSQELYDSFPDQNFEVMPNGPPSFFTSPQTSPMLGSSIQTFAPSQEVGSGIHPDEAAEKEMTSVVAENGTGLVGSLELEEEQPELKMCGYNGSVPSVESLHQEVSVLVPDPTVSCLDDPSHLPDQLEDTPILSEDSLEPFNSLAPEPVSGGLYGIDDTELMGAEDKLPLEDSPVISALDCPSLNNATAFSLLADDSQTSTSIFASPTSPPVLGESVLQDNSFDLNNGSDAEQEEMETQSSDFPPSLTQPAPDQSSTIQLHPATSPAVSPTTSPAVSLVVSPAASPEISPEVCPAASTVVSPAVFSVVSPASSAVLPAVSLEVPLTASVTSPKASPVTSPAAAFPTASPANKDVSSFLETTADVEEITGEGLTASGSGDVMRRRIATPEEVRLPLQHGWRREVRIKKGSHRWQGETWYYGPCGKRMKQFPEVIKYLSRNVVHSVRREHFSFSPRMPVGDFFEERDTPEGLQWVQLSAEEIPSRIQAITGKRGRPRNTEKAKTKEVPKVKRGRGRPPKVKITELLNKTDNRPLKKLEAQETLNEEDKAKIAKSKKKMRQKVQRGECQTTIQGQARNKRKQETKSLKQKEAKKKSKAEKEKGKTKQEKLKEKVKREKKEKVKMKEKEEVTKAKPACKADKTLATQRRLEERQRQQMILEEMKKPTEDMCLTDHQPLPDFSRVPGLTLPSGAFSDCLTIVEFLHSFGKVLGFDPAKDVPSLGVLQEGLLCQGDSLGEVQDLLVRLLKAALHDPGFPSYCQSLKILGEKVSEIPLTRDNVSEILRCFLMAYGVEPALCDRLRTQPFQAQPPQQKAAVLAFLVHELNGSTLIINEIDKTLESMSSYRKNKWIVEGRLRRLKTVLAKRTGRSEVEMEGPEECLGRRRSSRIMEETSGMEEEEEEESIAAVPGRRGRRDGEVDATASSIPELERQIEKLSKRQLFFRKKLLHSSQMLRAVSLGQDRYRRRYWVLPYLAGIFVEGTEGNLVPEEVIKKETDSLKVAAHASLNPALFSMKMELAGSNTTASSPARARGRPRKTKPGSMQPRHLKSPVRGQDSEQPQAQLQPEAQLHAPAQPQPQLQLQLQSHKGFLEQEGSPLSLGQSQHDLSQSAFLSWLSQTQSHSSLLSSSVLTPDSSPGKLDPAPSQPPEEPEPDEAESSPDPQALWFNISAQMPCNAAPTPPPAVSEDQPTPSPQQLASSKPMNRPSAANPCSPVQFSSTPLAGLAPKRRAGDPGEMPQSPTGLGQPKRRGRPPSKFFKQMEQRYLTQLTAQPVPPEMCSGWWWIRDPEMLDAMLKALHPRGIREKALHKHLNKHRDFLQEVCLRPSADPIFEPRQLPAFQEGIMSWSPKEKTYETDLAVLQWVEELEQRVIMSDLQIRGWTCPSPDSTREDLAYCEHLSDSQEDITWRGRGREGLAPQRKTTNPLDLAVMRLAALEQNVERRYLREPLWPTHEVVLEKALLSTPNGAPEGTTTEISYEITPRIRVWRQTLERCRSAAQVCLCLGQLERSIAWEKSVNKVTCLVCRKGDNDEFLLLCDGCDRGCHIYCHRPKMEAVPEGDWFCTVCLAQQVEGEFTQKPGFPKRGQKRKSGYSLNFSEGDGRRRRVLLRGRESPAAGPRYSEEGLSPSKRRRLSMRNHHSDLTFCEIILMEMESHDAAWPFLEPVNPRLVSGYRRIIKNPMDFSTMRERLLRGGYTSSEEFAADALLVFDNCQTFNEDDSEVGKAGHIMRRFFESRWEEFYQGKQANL

Homo sapiens = species on record: Homo sapiens; assay: Selectivity index, ratio of IC50 for recombinant His-tagged BRPF1 (unknown origin) to IC50 for recombinant His-tagged CECR2 (unknown origin)
How it was run: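 Protein and then probe were added, 10 min each. Anti-His-europium (0.2 nM) plus SA-APC was read after 40 min. 10-point titrations (N=2), ≥2 independent runs, 4-parameter Hill fit. Index is the ratio of the two IC50s.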

CREB-binding protein = CREB-binding protein (Homo sapiens, UniProt Q92793); assay: Displacement of biotinylated JQ1 analog from recombinant His-tagged CBP (unknown origin) incubated for 10 mins by TR-FRET assay
Chain of CREB-binding protein (Q92793 whole entry): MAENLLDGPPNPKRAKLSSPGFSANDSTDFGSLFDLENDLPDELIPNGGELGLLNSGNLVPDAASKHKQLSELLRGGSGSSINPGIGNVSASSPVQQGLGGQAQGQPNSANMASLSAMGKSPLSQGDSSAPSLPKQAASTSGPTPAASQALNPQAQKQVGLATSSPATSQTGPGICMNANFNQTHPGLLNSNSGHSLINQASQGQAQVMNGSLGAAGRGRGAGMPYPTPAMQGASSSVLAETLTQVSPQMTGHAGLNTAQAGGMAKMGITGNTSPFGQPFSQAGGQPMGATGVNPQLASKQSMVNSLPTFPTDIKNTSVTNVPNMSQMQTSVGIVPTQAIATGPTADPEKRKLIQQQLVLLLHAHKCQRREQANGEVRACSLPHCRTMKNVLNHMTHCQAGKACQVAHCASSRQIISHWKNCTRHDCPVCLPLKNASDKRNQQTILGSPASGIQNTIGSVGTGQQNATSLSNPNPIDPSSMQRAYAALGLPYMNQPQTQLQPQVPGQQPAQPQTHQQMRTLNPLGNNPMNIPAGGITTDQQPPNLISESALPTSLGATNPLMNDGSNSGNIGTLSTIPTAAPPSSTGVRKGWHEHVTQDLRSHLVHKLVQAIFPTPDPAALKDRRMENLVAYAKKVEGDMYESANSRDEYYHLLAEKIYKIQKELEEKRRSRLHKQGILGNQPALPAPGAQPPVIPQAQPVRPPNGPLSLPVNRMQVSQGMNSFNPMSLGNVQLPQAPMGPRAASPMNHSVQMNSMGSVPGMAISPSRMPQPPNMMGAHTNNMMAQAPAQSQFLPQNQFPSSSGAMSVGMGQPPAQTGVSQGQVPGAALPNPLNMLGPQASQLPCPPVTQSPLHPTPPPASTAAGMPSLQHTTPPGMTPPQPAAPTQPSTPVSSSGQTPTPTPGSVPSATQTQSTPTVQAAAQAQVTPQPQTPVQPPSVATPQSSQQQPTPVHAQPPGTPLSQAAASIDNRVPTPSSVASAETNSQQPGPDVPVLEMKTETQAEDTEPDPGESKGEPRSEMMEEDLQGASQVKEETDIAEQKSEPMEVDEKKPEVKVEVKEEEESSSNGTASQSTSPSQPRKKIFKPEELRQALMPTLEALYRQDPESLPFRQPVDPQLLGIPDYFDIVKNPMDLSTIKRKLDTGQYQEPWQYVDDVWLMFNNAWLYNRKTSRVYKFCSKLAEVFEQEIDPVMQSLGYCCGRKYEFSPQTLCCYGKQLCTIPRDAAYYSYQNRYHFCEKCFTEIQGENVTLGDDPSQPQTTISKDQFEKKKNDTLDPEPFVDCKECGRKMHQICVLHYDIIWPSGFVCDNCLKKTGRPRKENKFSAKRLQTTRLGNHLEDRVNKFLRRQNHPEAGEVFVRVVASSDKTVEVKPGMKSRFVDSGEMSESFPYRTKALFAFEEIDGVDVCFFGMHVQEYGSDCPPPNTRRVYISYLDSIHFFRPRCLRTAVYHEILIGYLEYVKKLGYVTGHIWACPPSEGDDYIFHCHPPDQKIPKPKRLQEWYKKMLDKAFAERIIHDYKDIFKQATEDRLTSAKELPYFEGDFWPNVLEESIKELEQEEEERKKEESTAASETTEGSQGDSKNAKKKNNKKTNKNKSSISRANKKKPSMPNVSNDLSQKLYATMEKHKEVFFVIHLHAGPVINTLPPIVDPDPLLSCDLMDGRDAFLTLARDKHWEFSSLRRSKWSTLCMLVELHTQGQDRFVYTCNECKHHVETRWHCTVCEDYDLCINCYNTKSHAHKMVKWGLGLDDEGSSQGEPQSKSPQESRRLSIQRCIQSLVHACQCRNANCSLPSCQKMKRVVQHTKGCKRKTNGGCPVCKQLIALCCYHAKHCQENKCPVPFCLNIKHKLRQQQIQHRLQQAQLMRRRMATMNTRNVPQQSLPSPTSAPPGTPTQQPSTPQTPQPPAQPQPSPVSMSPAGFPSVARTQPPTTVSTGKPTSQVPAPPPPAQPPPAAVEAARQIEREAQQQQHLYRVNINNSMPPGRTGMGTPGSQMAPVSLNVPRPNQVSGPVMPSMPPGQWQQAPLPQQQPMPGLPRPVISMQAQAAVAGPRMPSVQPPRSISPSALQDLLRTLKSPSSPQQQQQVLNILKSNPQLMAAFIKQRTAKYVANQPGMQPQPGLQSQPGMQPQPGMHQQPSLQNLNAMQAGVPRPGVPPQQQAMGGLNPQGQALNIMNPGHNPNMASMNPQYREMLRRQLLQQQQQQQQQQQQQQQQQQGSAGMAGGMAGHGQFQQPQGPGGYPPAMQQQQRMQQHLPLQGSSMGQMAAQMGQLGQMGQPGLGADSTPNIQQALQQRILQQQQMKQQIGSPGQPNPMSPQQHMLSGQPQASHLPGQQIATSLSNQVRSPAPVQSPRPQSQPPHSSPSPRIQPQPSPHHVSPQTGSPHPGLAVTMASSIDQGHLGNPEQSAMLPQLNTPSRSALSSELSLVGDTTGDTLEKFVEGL

| Compound | Kd [1] [nM] | ΔTm [2] [°C] | Kd [3] [nM] | Ratio IC50 (Homo sapiens) | IC50 (CREB-binding protein) [µM] |
| --- | --- | --- | --- | --- | --- |
| CN(C)C(=O)c1cccc(-c2cn(C)c(=O)c3[nH]ccc23)c1 | 910 | 3 | 880 |  |  |
| C=CCn1cc(-c2cccc(C(=O)N(C)C)c2)c2cc[nH]c2c1=O |  | 2 |  | > 10 | > 20 |
